According to ChEMBL document CHEMBL3286244, “Chlorpheniramine Analogues Reverse Chloroquine Resistance in Plasmodium falciparum by Inhibiting PfCRT” (ACS Med Chem Lett, 2014):
Active and inactive are the calls of the source. The calls are words filed in the database; no cut-off is given here.

How the values were obtained:
[1] = test system: Plasmodium falciparum; experiment: Response modification index, ratio of IC50 for Plasmodium falciparum C4Dd2 expressing chloroquine-resistance-conferring pfcrt alleles in presence of drug to IC50 for Plasmodium falciparum C4Dd2 expressing chloroquine-resistance-conferring pfcrt alleles in absence of 800 nM of drug; format: functional
Procedure, shortened: (§1)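 Proliferation assays on isogenic pfcrt transfectant lines (C4Dd2, C67G8). CQ IC50 determined with and without 800 nM test compound. RMI calculated as CQ IC50 with compound divided by CQ IC50 without compound.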

[2] = test system: Plasmodium falciparum; experiment: Antiplasmodial activity against Plasmodium falciparum C4Dd2 expressing chloroquine-resistance-conferring pfcrt alleles assessed as parasite growth at 800 nM after 72 hrs by SYBR Green I-based fluorescence assay relative to control; format: functional
Procedure, shortened: (§2)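 Isogenic pfcrt transfectant lines (C2GCO3 wild-type allele; C4Dd2 and C67G8 carrying CQ-resistance-conferring alleles from Dd2 or 7G8). Parasite proliferation measured in the absence of CQ with test compound at 800 nM and expressed relative to untreated control.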

[3] = target: T1, Chloroquine resistance transporter (Plasmodium falciparum) (UniProt Q9N623); experiment: Inhibition of CTR in Plasmodium falciparum C4Dd2 expressing chloroquine-resistance-conferring pfcrt alleles assessed as increase of accumulation of [3H]-chloroquine level at 1 uM after 1 hr relative to control
T1 sequence (whole entry): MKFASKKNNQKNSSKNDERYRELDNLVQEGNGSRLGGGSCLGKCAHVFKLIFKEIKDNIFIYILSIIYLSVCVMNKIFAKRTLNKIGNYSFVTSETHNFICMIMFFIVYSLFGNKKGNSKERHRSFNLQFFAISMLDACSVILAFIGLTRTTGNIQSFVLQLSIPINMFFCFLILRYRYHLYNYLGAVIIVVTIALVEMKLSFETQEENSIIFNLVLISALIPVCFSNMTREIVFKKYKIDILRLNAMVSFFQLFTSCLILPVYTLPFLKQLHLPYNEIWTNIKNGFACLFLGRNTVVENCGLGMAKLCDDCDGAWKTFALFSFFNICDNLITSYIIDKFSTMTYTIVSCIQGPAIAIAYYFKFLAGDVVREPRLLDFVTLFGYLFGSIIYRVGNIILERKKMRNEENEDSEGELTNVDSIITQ
Procedure, shortened: (§3)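 Isogenic pfcrt transfectant lines C2GCO3 (wild-type allele), C4Dd2 and C67G8 (CQ-resistance alleles from Dd2 or 7G8). CQ accumulation ratio measured with and without reverser. Expressed as fold increase in accumulation ratio over control.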

[4] = target: T1, Chloroquine resistance transporter (Plasmodium falciparum); experiment: Inhibition of CTR in Plasmodium falciparum C2GC03 expressing wild-type pfcrt allele assessed as increase of accumulation of [3H]-chloroquine level at 1 uM after 1 hr; procedure, shortened: as §3
[5] = target: Chloroquine resistance transporter (Plasmodium falciparum, UniProt Q9N623); experiment: Inhibition of chloroquine-resistant Plasmodium falciparum Dd2 CRT expressed in Xenopus laevis oocytes plasma membrane assessed as reduction of [3H]-chloroquine transportation after 1 to 2 hrs; format: cell-based
Procedure, shortened: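 Xenopus oocytes expressing PfCRTCQR. Inhibition of [3H]CQ uptake measured over a range of reverser concentrations. IC50 derived from concentration-response data, reported as mean ± SEM.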

[6] = test system: Plasmodium falciparum; experiment: Antiplasmodial activity against Plasmodium falciparum C2GC03 expressing wild-type pfcrt allele assessed as parasite growth at 800 nM after 72 hrs by SYBR Green I-based fluorescence assay relative to control; format: functional
Procedure, shortened: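 Isogenic pfcrt transfectant parasite line C2GCO3 (wild-type pfcrt allele) was grown in a proliferation assay with the test compound at 800 nM and no chloroquine. Proliferation is expressed relative to untreated control.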

[7] = target: T1, Chloroquine resistance transporter (Plasmodium falciparum); experiment: Inhibition of chloroquine-resistant Plasmodium falciparum Dd2 CRT expressed in Xenopus laevis oocytes plasma membrane assessed as reduction of [3H]-chloroquine transportation at 100 uM after 1 to 2 hrs; format: cell-based
Procedure, shortened: (§4)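 Xenopus oocytes expressing PfCRT of the CQ-resistant (PfCRTCQR) or CQ-sensitive (PfCRTCQS) form. [3H]CQ uptake measured in the presence of reverser at 100 μM extracellular.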

[8] = test system: Plasmodium falciparum; experiment: Response modification index, ratio of IC50 for Plasmodium falciparum C2GC03 expressing wild-type pfcrt allele in presence of drug to IC50 for Plasmodium falciparum C2GC03 expressing wild-type pfcrt allele in absence of 800 nM of drug; format: functional
Procedure, shortened: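 In a parasite proliferation assay on the isogenic pfcrt transfectant line C2GCO3 (wild-type allele), chloroquine IC50 was measured with and without the test compound at 800 nM. RMI is chloroquine IC50 with the compound divided by chloroquine IC50 without it.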

[9] = target: T1, Chloroquine resistance transporter (Plasmodium falciparum); experiment: Inhibition of chloroquine-sensitive Plasmodium falciparum D10 CRT expressed in Xenopus laevis oocytes plasma membrane assessed as reduction of [3H]-chloroquine transportation at 100 uM after 1 to 2 hrs; format: cell-based; procedure, shortened: as §4
[10] = target: T1, Chloroquine resistance transporter (Plasmodium falciparum); experiment: Inhibition of CTR in Plasmodium falciparum C67G8 expressing chloroquine-resistance-conferring pfcrt alleles assessed as increase of accumulation of [3H]-chloroquine level at 1 uM after 1 hr relative to control; procedure, shortened: as §3
[11] = test system: Plasmodium falciparum; experiment: Response modification index, ratio of IC50 for Plasmodium falciparum C67G8 expressing chloroquine-resistance-conferring pfcrt alleles in presence of drug to IC50 for Plasmodium falciparum C67G8 expressing chloroquine-resistance-conferring pfcrt alleles in absence of 800 nM of drug; format: functional; procedure, shortened: as §1
[12] = test system: Plasmodium falciparum; experiment: Antiplasmodial activity against Plasmodium falciparum C67G8 expressing chloroquine-resistance-conferring pfcrt alleles assessed as parasite growth at 800 nM after 72 hrs by SYBR Green I-based fluorescence assay relative to control; format: functional; procedure, shortened: as §2

SMILES: CCN(CC)C/C=C(\c1ccc(Cl)cc1)c1ccccn1
- Ratio IC50 [1]: 0.49
- Activity [2]: 84%
- fold change (FC) [3]: 1.6
- inhibition [4]: inactive
- IC50 [5]: 321 µM
- Activity [6]: 100%
- inhibition [7]: inactive
- Ratio IC50 [8]: 1.01
- inhibition [9]: inactive
- fold change (FC) [10]: 1.4
- Ratio IC50 [11]: 0.69
- Activity [12]: 90%

SMILES: COc1ccc(CCN(C)CCCC(C#N)(c2ccc(OC)c(OC)c2)C(C)C)cc1OC (stereo not given)
- Activity [2]: 46%
- fold change (FC) [3]: 3.1
- inhibition [4]: inactive
- Activity [6]: 43%
- inhibition [7]: Active
- fold change (FC) [10]: 1.9
- Activity [12]: 55%

SMILES: CCN(CC)C/C=C(/c1ccc(Cl)cc1)c1ccccn1
- inhibition [7]: inactive
- inhibition [9]: inactive

SMILES: CN(C)C/C=C(/c1cccc(Cl)c1)c1ccccn1
- inhibition [4]: inactive
- inhibition [7]: inactive
- inhibition [9]: inactive

SMILES: CN(C)C/C=C(\c1cccc(Cl)c1)c1ccccn1
- inhibition [4]: inactive
- inhibition [7]: inactive
- inhibition [9]: inactive

SMILES: CN(C)CC/C=C(/c1ccc(Cl)cc1)c1ccccn1
- inhibition [4]: inactive
- inhibition [7]: inactive
- inhibition [9]: inactive

SMILES: CN(C)CC/C=C(/c1cccc(Cl)c1)c1ccccn1
- inhibition [4]: inactive
- inhibition [7]: inactive
- inhibition [9]: inactive

SMILES: CN(C)CC/C=C(/c1ccccn1)c1ccccc1Cl
- inhibition [4]: inactive
- inhibition [7]: inactive
- inhibition [9]: inactive

SMILES: CN(C)CC/C=C(\c1ccc(Cl)cc1)c1ccccn1
- inhibition [4]: inactive
- inhibition [7]: inactive
- inhibition [9]: inactive

SMILES: CN(C)CC/C=C(\c1cccc(Cl)c1)c1ccccn1
- inhibition [4]: inactive
- inhibition [7]: inactive
- inhibition [9]: inactive

SMILES: CN(C)CCC/C=C(/c1ccc(Cl)cc1)c1ccccn1
- inhibition [4]: inactive
- inhibition [7]: inactive
- inhibition [9]: inactive

SMILES: CN(C)CCC/C=C(\c1ccc(Cl)cc1)c1ccccn1
- inhibition [4]: inactive
- inhibition [7]: inactive
- inhibition [9]: inactive

SMILES: N#C/C=C(/c1ccccc1)c1ccccn1
- inhibition [4]: inactive
- inhibition [7]: inactive
- inhibition [9]: inactive

SMILES: N#C/C=C(\c1ccccc1)c1ccccn1
- inhibition [3]: inactive
- inhibition [4]: inactive
- inhibition [7]: inactive
- inhibition [9]: inactive
- inhibition [10]: inactive

SMILES: CN(C)CCCC(c1cccc(Cl)c1)c1ccccn1 (racemic)
- Ratio IC50 [1]: 0.27
- Activity [2]: 67%
- fold change (FC) [3]: 2.7
- inhibition [4]: inactive
- IC50 [5]: 66 µM
- Activity [6]: 99%
- inhibition [7]: inactive
- Ratio IC50 [8]: 0.95
- inhibition [9]: inactive
- fold change (FC) [10]: 2
- Ratio IC50 [11]: 0.35
- Activity [12]: 72%

SMILES: CN(C)CCC(c1cccc(Cl)c1)c1ccccn1 (racemic)
- Ratio IC50 [1]: 0.27
- Activity [2]: 75%
- inhibition [4]: inactive
- IC50 [5]: 63 µM
- Activity [6]: 99%
- inhibition [7]: inactive
- Ratio IC50 [8]: 0.99
- inhibition [9]: inactive
- Ratio IC50 [11]: 0.35
- Activity [12]: 74%

SMILES: CN(C)CCCCC(c1ccc(Cl)cc1)c1ccccn1 (racemic)
- Ratio IC50 [1]: 0.28
- Activity [2]: 74%
- fold change (FC) [3]: 2.4
- inhibition [4]: inactive
- IC50 [5]: 180 µM
- Activity [6]: 100%
- inhibition [7]: inactive
- Ratio IC50 [8]: 0.92
- inhibition [9]: inactive
- fold change (FC) [10]: 1.8
- Ratio IC50 [11]: 0.39
- Activity [12]: 79%

SMILES: CCN(CC)CCC(c1ccc(Cl)cc1)c1ccccn1 (racemic)
- inhibition [4]: inactive
- inhibition [7]: inactive
- inhibition [9]: inactive

SMILES: CN(C)CCCC(c1ccc(Cl)cc1)c1ccccn1 (racemic)
- inhibition [4]: inactive
- inhibition [7]: inactive
- inhibition [9]: inactive

SMILES: CN(C)CCCC(c1cccc(Cl)c1)c1cnccn1 (racemic)
- inhibition [4]: inactive
- inhibition [7]: inactive
- inhibition [9]: inactive

SMILES: CN(C)CCCC(c1ccccc1)c1ccccn1 (racemic)
- inhibition [4]: inactive
- inhibition [7]: inactive
- inhibition [9]: inactive

SMILES: CN(C)CCCC(c1ccccn1)c1ccccc1Cl (racemic)
- inhibition [4]: inactive
- inhibition [7]: inactive
- inhibition [9]: inactive

SMILES: CN(C)CCCC(c1cccnc1)c1cccc(Cl)c1 (racemic)
- inhibition [4]: inactive
- inhibition [7]: inactive
- inhibition [9]: inactive

SMILES: CN(C)CCCC(c1ccncc1)c1cccc(Cl)c1 (racemic)
- inhibition [4]: inactive
- inhibition [7]: inactive
- inhibition [9]: inactive

SMILES: CN(C)CCCCCC(c1ccc(Cl)cc1)c1ccccn1 (racemic)
- inhibition [4]: inactive
- inhibition [7]: inactive
- inhibition [9]: inactive

SMILES: CN(C)CCC(c1ccc(Cl)cc1)c1ccccn1 (stereo in doubt; form 1)
- fold change (FC) [3]: 2.7
- inhibition [4]: inactive
- inhibition [7]: Active
- fold change (FC) [10]: 2

SMILES: CN(C)CCC(c1ccc(Cl)cc1)c1ccccn1 (stereo in doubt; form 1) [CHLORPHENIRAMINE]
- Ratio IC50 [1]: 0.24
- Activity [2]: 78%
- IC50 [5]: 54 µM
- Activity [6]: 97%
- Ratio IC50 [8]: 1.09
- Ratio IC50 [11]: 0.37
- Activity [12]: 76%

SMILES: CN(C)CCC(c1ccc(Cl)cc1)c1ccccn1 (stereo in doubt; form 2)
- inhibition [4]: inactive

SMILES: COc1cc(NC(C)CCCN)c2ncccc2c1 (stereo not given) [PRIMAQUINE]
- IC50 [5]: 68 µM
- inhibition [7]: Active

SMILES: CC(CN1c2ccccc2Sc2ccccc21)N(C)C (stereo not given) [PROMETHAZINE]
- IC50 [5]: 85 µM
- inhibition [7]: Active
